Test results from ChEMBL document CHEMBL1146019, “Structure-based design of novel HIV-1 protease inhibitors to combat drug resistance” (J Med Chem, 2006).

What was measured:
[1] = test system: Human immunodeficiency virus 1; experiment: Antiviral activity against HIV1 LAI isolate in human MT2 cells; type: functional, organism-based; details: Human immunodeficiency virus 1, MT2
Method in brief: (§1)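 MT-2 cells (2 × 10⁴/mL) were infected with 100 TCID₅₀ of virus and incubated with various drug concentrations at 37 °C for 7 days. MTT was then added for 2 h at 37 °C, formazan was dissolved in acidified 2-propanol with 4% Triton X-100, and optical density was read. Assays were run in duplicate or triplicate.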

[2] = test system: Human immunodeficiency virus 1; experiment: Antiviral activity against HIV1 LAI isolate in human PHA-PBMC cells; type: functional, organism-based; details: Human immunodeficiency virus 1, PBMC
Method in brief: (§2)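 PHA-activated PBMC (1 × 10⁶/mL) were exposed to 50 TCID₅₀ of each isolate and cultured with or without drug in 10-fold serial dilutions. On day 7, supernatant p24 Gag was measured by chemiluminescent enzyme immunoassay. IC₅₀ was the concentration suppressing p24 production by 50% relative to drug-free control cultures. Assays were run in triplicate.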

[3] = test system: Human immunodeficiency virus 1; experiment: Antiviral activity against HIV1 BA-L isolate in human PHA-PBMC cells; type: functional, organism-based; details: Human immunodeficiency virus 1, PBMC; method in brief: as §2
[4] = test system: Human immunodeficiency virus 2; experiment: Antiviral activity against HIV2 EHO isolate in human MT2 cells; type: functional, organism-based; details: Human immunodeficiency virus 2, MT2; method in brief: as §1
[5] = test system: Human immunodeficiency virus 1; experiment: Antiviral activity against multi drug-resistant HIV1 ET variant in human PHA-PBMC cells; type: functional, organism-based; details: Human immunodeficiency virus 1, PBMC
Method in brief: (§3)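 PHA-activated peripheral blood mononuclear cells (1 × 10⁶/mL) infected with 50 TCID₅₀ of each isolate and cultured with or without drug in 10-fold serial dilutions. On day 7, p24 Gag protein in the supernatant was measured by automated chemiluminescent enzyme immunoassay. IC₅₀ was the concentration suppressing p24 production by 50% relative to drug-free control cultures. Assays were run in triplicate.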

[6] = test system: Human immunodeficiency virus 1; experiment: Antiviral activity against multi drug-resistant HIV1 C variant in human PHA-PBMC cells; type: functional, organism-based; details: Human immunodeficiency virus 1, PBMC; method in brief: as §3
[7] = test system: Human immunodeficiency virus 1; experiment: Antiviral activity against multi drug-resistant HIV1 G variant in human PHA-PBMC cells; type: functional, organism-based; details: Human immunodeficiency virus 1, PBMC; method in brief: as §3
[8] = test system: Human immunodeficiency virus 1; experiment: Antiviral activity against multi drug-resistant HIV1 TM variant in human PHA-PBMC cells; type: functional, organism-based; details: Human immunodeficiency virus 1, PBMC; method in brief: as §3
[9] = test system: Human immunodeficiency virus 1; experiment: Antiviral activity against multi drug-resistant HIV1 EV variant in human PHA-PBMC cells; type: functional, organism-based; details: Human immunodeficiency virus 1, PBMC; method in brief: as §3
[10] = test system: Human immunodeficiency virus 1; experiment: Antiviral activity against multi drug-resistant HIV1 ES variant in human PHA-PBMC cells; type: functional, organism-based; details: Human immunodeficiency virus 1, PBMC; method in brief: as §3
[11] = test system: Human immunodeficiency virus 1; experiment: Antiviral activity against multi drug-resistant HIV1 K variant in human PHA-PBMC cells; type: functional, organism-based; details: Human immunodeficiency virus 1, PBMC; method in brief: as §3
[12] = test system: Human immunodeficiency virus 1; experiment: Antiviral activity against multi drug-resistant HIV1 B variant in human PHA-PBMC cells; type: functional, organism-based; details: Human immunodeficiency virus 1, PBMC; method in brief: as §3
[13] = target: Human immunodeficiency virus type 1 protease (Human immunodeficiency virus 1, UniProt Q72874); experiment: Inhibition of HIV1 protease
MT2 = experiment: Cytotoxicity against human MT2 cells; type: functional
PBMC = experiment: Cytotoxicity against human PHA-PBMC cells; type: functional

| Ki [13] | Compound | IC50 [1] | IC50 [2] | IC50 [3] | IC50 [4] | IC50 [5] | IC50 [6] | IC50 [7] | IC50 [8] | IC50 [9] | IC50 [10] | IC50 [11] | IC50 [12] | CC50 (MT2) | CC50 (PBMC) |
| --- | --- | --- | --- | --- | --- | --- | --- | --- | --- | --- | --- | --- | --- | --- | --- |
| – | CC(C)(C)NC(=O)[C@@H]1C[C@@H]2CCCC[C@@H]2CN1C[C@@H](O)[C@H](Cc1ccccc1)NC(=O)[C@H](CC(N)=O)NC(=O)c1ccc2ccccc2n1 | 24 nM | 14 nM | 18 nM | 1.9 nM | 17 nM | 100 nM | 59 nM | 250 nM | > 1000 nM | > 1000 nM | 20 nM | – | – | – |
| – | CC(C)CN(C[C@@H](O)[C@H](Cc1ccccc1)NC(=O)O[C@H]1CCOC1)S(=O)(=O)c1ccc(N)cc1 | 24 nM | 34 nM | 29 nM | 440 nM | 23 nM | 300 nM | 310 nM | 220 nM | > 1000 nM | > 1000 nM | 68 nM | 290 nM | – | – |
| – | CC(C)CN(C[C@@H](O)[C@H](Cc1ccccc1)NC(=O)O[C@H]1CO[C@H]2OCC[C@H]21)S(=O)(=O)c1ccc(N)cc1 | – | – | – | – | – | 3.5 nM | 3.7 nM | 3.5 nM | – | – | 3 nM | 10.2 nM | – | – |
| 0.14 nM | CC(C)CN(CC(O)C(Cc1ccccc1)NC(=O)O[C@@H]1C[C@@H]2CCO[C@@H]2C1)S(=O)(=O)c1ccc(N)cc1 (some centres not stated) | 8 nM | – | – | – | – | – | – | – | – | – | – | – | – | – |
| 5.3 nM | CC(C)CN(CC(O)C(Cc1ccccc1)NC(=O)O[C@H]1C[C@H]2CCC[C@H]2C1)S(=O)(=O)c1ccc(CO)cc1 (some centres not stated) | > 1000 nM | – | – | – | – | – | – | – | – | – | – | – | – | – |
| – | CC(C)CN(CC(O)C(Cc1ccccc1)NC(=O)O[C@@H]1C[C@@H]2CCO[C@@H]2C1)S(=O)(=O)c1ccc(CO)cc1 (some centres not stated) | 1.8 nM | 1.8 nM | 2 nM | 21 nM | 3 nM | 5 nM | 20 nM | 4 nM | 52 nM | 31 nM | 3 nM | 15 nM | > 100000 nM | > 100000 nM |
| – | CC(C)(C)NC(=O)[C@@H]1CN(Cc2cccnc2)CCN1C[C@@H](O)C[C@@H](Cc1ccccc1)C(=O)N[C@H]1c2ccccc2C[C@H]1O | 26 nM | 32 nM | 24 nM | 13 nM | 30 nM | 500 nM | 500 nM | > 1000 nM | > 1000 nM | > 1000 nM | 260 nM | > 1000 nM | – | – |
| – | Cc1c(O)cccc1C(=O)N[C@@H](CSc1ccccc1)[C@H](O)CN1C[C@H]2CCCC[C@H]2C[C@H]1C(=O)NC(C)(C)C | 10 nM | 14 nM | 7 nM | 20 nM | 32 nM | 310 nM | 170 nM | > 1000 nM | > 1000 nM | > 1000 nM | > 1000 nM | > 1000 nM | – | – |
| – | CC(C)c1nc(CN(C)C(=O)N[C@H](C(=O)N[C@@H](Cc2ccccc2)C[C@H](O)[C@H](Cc2ccccc2)NC(=O)OCc2cncs2)C(C)C)cs1 [RITONAVIR] | 34 nM | 43 nM | 36 nM | 290 nM | 15 nM | > 1000 nM | > 1000 nM | > 1000 nM | > 1000 nM | > 1000 nM | 57 nM | > 1000 nM | – | – |
